# In ChEMBL document CHEMBL1156597, “Structure-activity relationship of kahalalide F synthetic analogues” (J Med Chem, 2008):
# Assays:
# DU-145 = experiment: Cytotoxicity against human DU145 cells after 48 hrs by SRB assay; type: functional, cell-based; settings: Homo sapiens, DU-145, 48 h; for CC50: read-out: LC50 (the source's name)
# In short: (§1)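 Cells grown in RPMI 1640 with 10% FBS and penicillin/streptomycin at 37 °C and 5% CO₂, trypsinized, then seeded at 5 × 10³/well. After 18 h drug-free attachment, samples in DMSO/EtOH/PBS (0.5:0.5:99) were added for 48 h continuous exposure. Cells were fixed with cold TCA (1 h, 4 °C) and stained with SRB (10 min). Tris-solubilized stain read at 490 nm. Triplicate wells, mean ± SD; GI₅₀ derived.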
# LNCaP = experiment: Cytotoxicity against human LNcaP cells after 48 hrs by SRB assay; type: functional; settings: for CC50: read-out: LC50 (the source's name); in short: as §1
# [1] = Cytotoxicity against human IGROV cells after 48 hrs by SRB assay; type: functional; settings: for CC50: read-out: LC50 (the source's name); in short: as §1
# [2] = Cytotoxicity against human IGROV-ET cells after 48 hrs by SRB assay; type: functional; settings: for CC50: read-out: LC50 (the source's name); in short: as §1
# SK-BR-3 = experiment: Cytotoxicity against human SKBR3 cells after 48 hrs by SRB assay; type: functional; settings: SK-BR-3, 48 h; for CC50: read-out: LC50 (the source's name); in short: as §1
# SK-MEL-28 = experiment: Cytotoxicity against human SK-MEL-28 cells after 48 hrs by SRB assay; type: functional, cell-based; settings: Homo sapiens, SK-MEL-28, 48 h; for CC50: read-out: LC50 (the source's name); in short: as §1
# A549 = experiment: Cytotoxicity against human A549 cells after 48 hrs by SRB assay; type: functional, cell-based; settings: Homo sapiens, A549, 48 h; in short: as §1
# K562 = experiment: Cytotoxicity against human K562 cells after 48 hrs by SRB assay; type: functional; settings: K562, 48 h; for CC50: read-out: LC50 (the source's name); in short: as §1
# PANC-1 = experiment: Cytotoxicity against human PANC1 cells after 48 hrs by SRB assay; type: functional; settings: PANC-1, 48 h; for CC50: read-out: LC50 (the source's name); in short: as §1
# HT-29 = experiment: Cytotoxicity against human HT29 cells after 48 hrs by SRB assay; type: functional, cell-based; settings: Homo sapiens, HT-29, 48 h; for CC50: read-out: LC50 (the source's name); in short: as §1
# LoVo [3] = experiment: Cytotoxicity against human LoVo cells after 48 hrs by SRB assay; type: functional; settings: for CC50: read-out: LC50 (the source's name)
# LoVo [4] = experiment: Cytotoxicity against human doxorubicin resistant LoVo cells after 48 hrs by SRB assay; type: functional; settings: for CC50: read-out: LC50 (the source's name); in short: as §1
# HeLa = experiment: Cytotoxicity against human HeLa cells after 48 hrs by SRB assay; type: functional; settings: for CC50: read-out: LC50 (the source's name); in short: as §1
# [5] = Cytotoxicity against human HeLa-APL cells after 48 hrs by SRB assay; type: functional; in short: as §1
compound,measurement,setting,value
C/C=C1\NC(=O)[C@H](Cc2ccccc2)NC(=O)[C@@H](C(C)C)NC(=O)[C@@H]([C@H](C)CC)NC(=O)[C@H](NC(=O)[C@H](NC(=O)[C@H](CCCN)NC(=O)[C@H]2CCCN2C(=O)[C@H](NC(=O)[C@H](CCC(=O)O)NC(=O)[C@@H](NC(=O)[C@H](NC(=O)CCCC(C)C)C(C)C)[C@@H](C)O)C(C)C)[C@H](C)CC)[C@H](C)OC(=O)[C@H](C(C)C)NC1=O,CC50,DU-145,1660 nM
same,CC50,LNCaP,1370 nM
same,CC50,[1],842 nM
same,CC50,[2],632 nM
same,CC50,SK-BR-3,1040 nM
same,CC50,SK-MEL-28,1820 nM
same,LC50,A549,1790 nM
same,CC50,K562,1890 nM
same,CC50,PANC-1,2270 nM
same,CC50,HT-29,2330 nM
same,CC50,LoVo [3],3860 nM
same,CC50,LoVo [4],3670 nM
same,CC50,HeLa,1350 nM
same,LC50 (concentration giving 50% net cell kill),[5],1420 nM
C/C=C1\NC(=O)[C@H](Cc2ccccc2)NC(=O)[C@@H](C(C)C)NC(=O)[C@@H]([C@H](C)CC)NC(=O)[C@H](NC(=O)[C@H](NC(=O)[C@H](CCCN)NC(=O)[C@H]2CCCN2C(=O)[C@H](NC(=O)[C@@H](NC(=O)[C@@H](NC(=O)[C@H](NC(=O)C(F)(F)C(F)(F)C(F)(F)C(F)(F)C(F)(F)C(F)(F)F)C(C)C)[C@@H](C)O)C(C)C)C(C)C)[C@H](C)CC)[C@H](C)OC(=O)[C@H](C(C)C)NC1=O,GI50,DU-145,614 nM
same,GI50,DU-145; read-out: GI50,534 nM
same,CC50,DU-145,708 nM
same,GI50,LNCaP,758 nM
same,TGI,LNCaP,757 nM
same,CC50,LNCaP,753 nM
same,GI50,[1],584 nM
same,GI50,[1]; read-out: GI50,854 nM
same,CC50,[1],459 nM
same,GI50,[2],814 nM
same,GI50,[2]; read-out: GI50,697 nM
same,CC50,[2],1040 nM
same,TGI,SK-BR-3,453 nM
same,GI50,SK-BR-3; read-out: GI50,291 nM
same,CC50,SK-BR-3,578 nM
same,GI50,SK-MEL-28,765 nM
same,GI50,SK-MEL-28; read-out: GI50,734 nM
same,CC50,SK-MEL-28,794 nM
same,GI50,A549,745 nM
same,LC50,A549,865 nM
same,GI50,A549; read-out: GI50,636 nM
same,GI50,K562,830 nM
same,TGI,K562,1010 nM
same,CC50,K562,1220 nM
same,GI50,PANC-1,2320 nM
same,TGI,PANC-1,3460 nM
same,CC50,PANC-1,2000 nM
same,GI50,HT-29,513 nM
same,TGI,HT-29,520 nM
same,CC50,HT-29,563 nM
same,GI50,LoVo [3],1160 nM
same,TGI,LoVo [3],1180 nM
same,CC50,LoVo [3],798 nM
same,GI50,LoVo [4],286 nM
same,TGI,LoVo [4],289 nM
same,CC50,LoVo [4],290 nM
same,GI50,HeLa,961 nM
same,TGI,HeLa,947 nM
same,CC50,HeLa,931 nM
same,GI50,[5],596 nM
same,LC50 (concentration giving 50% net cell kill),[5],1200 nM
same,TGI,[5],888 nM
